This is an account of results in ChEMBL document CHEMBL1125795, “Substrate analogue renin inhibitors containing replacements of histidine in P2 or isosteres of the amide bond between P3 and P2 sites” (J Med Chem, 1991).

In series [1] the target is T1, Cathepsin D (Bos taurus, UniProt P80209).
T1 sequence (P80209 whole entry): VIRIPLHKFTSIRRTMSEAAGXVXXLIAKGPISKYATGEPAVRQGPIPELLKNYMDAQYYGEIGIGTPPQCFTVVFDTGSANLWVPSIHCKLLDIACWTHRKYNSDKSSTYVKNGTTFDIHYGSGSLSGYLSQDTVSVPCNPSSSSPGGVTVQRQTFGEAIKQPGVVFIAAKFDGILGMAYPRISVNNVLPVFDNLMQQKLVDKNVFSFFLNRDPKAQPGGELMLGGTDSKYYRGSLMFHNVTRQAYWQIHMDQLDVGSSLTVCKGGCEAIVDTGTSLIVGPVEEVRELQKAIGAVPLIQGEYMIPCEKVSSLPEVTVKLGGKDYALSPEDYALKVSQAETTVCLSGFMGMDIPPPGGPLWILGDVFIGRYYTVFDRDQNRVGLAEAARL
Briefly: In vitro inhibitory activity against bovine Cathepsin D. An outline of the steps:
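Bovine cathepsin D (100 munits) acting on hemoglobin at pH 3.2, 20 min, 37 °C. TCA-soluble peptides released were read by absorbance at 280 nm; IC50 taken as the concentration giving 50% inhibition of peptide liberation.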

For series [2], the target named is Pepsin A (Sus scrofa, UniProt P00791). The experiment in a line: In vitro inhibitory activity against porcine Pepsin. An outline of the steps: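 Porcine pepsin (20 units) digesting hemoglobin at pH 1.8, 10 min, 35.5 °C. Released TCA-soluble peptides measured at 280 nm; IC50 is the concentration halving peptide liberation.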
Series [3] has as its target T2, Renin (Homo sapiens, UniProt P00797).
T2 sequence (P00797 whole entry): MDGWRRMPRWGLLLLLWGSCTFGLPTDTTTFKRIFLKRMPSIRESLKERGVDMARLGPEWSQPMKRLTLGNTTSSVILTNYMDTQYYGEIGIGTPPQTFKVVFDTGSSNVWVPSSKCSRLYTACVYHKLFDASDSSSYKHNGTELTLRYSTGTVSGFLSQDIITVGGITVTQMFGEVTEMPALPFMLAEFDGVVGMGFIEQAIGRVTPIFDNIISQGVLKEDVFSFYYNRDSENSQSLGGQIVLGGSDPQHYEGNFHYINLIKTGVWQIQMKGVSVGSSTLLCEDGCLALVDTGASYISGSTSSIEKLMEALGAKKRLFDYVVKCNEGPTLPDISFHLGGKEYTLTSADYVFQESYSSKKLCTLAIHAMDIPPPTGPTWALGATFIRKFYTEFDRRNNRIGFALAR
Briefly: In vitro for inhibitory activity against human renin. An outline of the steps: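 Endogenous renin and angiotensinogen in human EDTA plasma; incubation mixture of 76 mM maleate pH 5.5, 7.2 mM EDTA, 1% DMSO, 8.3 mM 8-hydroxyquinoline; 2 h at 37 °C, then on ice; angiotensin I measured by radioimmunoassay. At least three inhibitor concentrations bracketing the IC50; IC50 calculated from percent inhibition.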

Series [4] in a line: Plasma renin activity change in salt depleted cynomolgus monkeys after 180 minutes, administration of the compound. The series is classed as functional, Cercopithecidae. An outline of the steps:
(§1)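 Cynomolgus monkeys salt-depleted with furosemide 2 mg/kg im daily from 4 days before the experiment; haloperidol 0.3 mg/kg im for sedation on the test day. Conscious chair-restrained animals; systolic pressure by tail-cuff every 5 min, stabilized before dosing. Single oral 30 mg/kg dose, n = 4; PRA from blood samples. Change from T = 0 baseline, mean ± SE.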

Series [5] is described as follows: Plasma renin activity change in salt depleted cynomolgus monkeys. The series is classed as functional, Cercopithecidae. An outline of the steps:
as §1

Series [6] in a line: Partition coefficient (logP). The format is physicochemical. The settings on record: octanol/water. An outline of the steps:
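Octanol/water partition coefficient measured at pH 7.4.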

pIC50: −log10 of the molar value.

Sequence of Pepsin A (P00791 whole entry): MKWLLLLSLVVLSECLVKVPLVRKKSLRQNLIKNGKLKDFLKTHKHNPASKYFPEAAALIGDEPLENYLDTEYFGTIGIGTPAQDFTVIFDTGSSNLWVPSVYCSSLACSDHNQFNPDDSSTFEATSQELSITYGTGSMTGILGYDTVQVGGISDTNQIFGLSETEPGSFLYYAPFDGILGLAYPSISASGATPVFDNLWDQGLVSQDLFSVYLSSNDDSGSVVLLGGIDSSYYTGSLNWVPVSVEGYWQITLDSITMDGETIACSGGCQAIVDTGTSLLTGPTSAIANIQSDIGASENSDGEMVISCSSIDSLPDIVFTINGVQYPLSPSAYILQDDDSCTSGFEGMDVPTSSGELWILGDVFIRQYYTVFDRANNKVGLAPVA

What is called pIC50 is the negative decadic logarithm of the IC50, by convention in mol/L. Read a low pIC50 as a large IC50. Take `CC[C@H](C)[C@H](NC(=O)C[C@H](O)[C@H](CC1CCCCC1)NC(=O)CCNC(=O)[C@H](Cc1ccccc1)NC(=O)CCCCCN)C(=O)NCc1cnc(C)nc1N`: the pIC50 is less than 5.00 in series [1], less than 5.00 in series [2] and 8.35 in series [3].
The logP is the decadic logarithm of the partition coefficient of the neutral form, usually between octanol and water. Low readings indicate a more hydrophilic compound, high ones a more lipophilic compound. As to `CC[C@H](C)[C@H](NC(=O)C[C@H](O)[C@@H](CC1CCCCC1)NC(=O)CCNC(=O)[C@@H](Cc1ccccc1)NC(=O)OC(C)(C)C)C(=O)NCc1cnc(C)nc1N`, the Change is recorded as -21.6% in series [4] and -25.1% in series [5]. The negative-log IC50 (pIC50) in series [1] was 5.10; in series [2] it was 4.73; in series [3], 8.82. The logP in series [6] was 2.88.
Regarding `CC[C@H](C)[C@H](NC(=O)C[C@H](O)[C@H](CC1CCCCC1)NC(=O)CCNC(=O)[C@H](Cc1ccccc1)NC(=O)N1CCC(NC(=O)OC(C)(C)C)CC1)C(=O)NCc1cnc(C)nc1N`, the pIC50 in series [1] is 5.23; in series [2] it was less than 5.00; in series [3] it was 9.19.
Take `CC[C@H](C)[C@H](NC(=O)C[C@H](O)[C@H](Cc1ccccc1)NC(=O)[C@H](Cc1c[nH]cn1)NC(=O)[C@H](Cc1ccccc1)NC(=O)OC(C)(C)C)C(=O)NCc1cccnc1`: the negative logarithm of the IC50 (pIC50) was 5.24 in series [1], less than 5.00 in series [2] and 8.54 in series [3].
With `CC[C@H](C)[C@H](NC(=O)C[C@H](O)[C@H](CC1CCCCC1)NC(=O)CCNC(=O)[C@@H](Cc1ccccc1)NC(=O)N1CCC(C(=O)O)CC1)C(=O)NCc1cnc(C)nc1N`, the figures for the pIC50 in series [1], in series [2] and in series [3] were less than 5.00, less than 5.00 and 8.94, respectively.
For `CCOC(=O)C1CCN(C(=O)N[C@@H](Cc2ccccc2)C(=O)NCCC(=O)N[C@@H](CC2CCCCC2)[C@@H](O)CC(=O)N[C@H](C(=O)NCc2cnc(C)nc2N)[C@@H](C)CC)CC1`, the figures for the pIC50 in series [1], in series [2] and in series [3] were 5.50, 5.38 and 9.39, respectively.
For `CC[C@H](C)[C@H](NC(=O)C[C@H](O)[C@@H](CC1CCCCC1)NC(=O)CCCNC(=O)[C@@H](Cc1ccccc1)NC(=O)OC(C)(C)C)C(=O)NCc1cnc(C)nc1N`, the pIC50 in series [1] is 5.49; in series [2], less than 5.00; in series [3] it was 7.55.
As to `CC[C@H](C)[C@H](NC(=O)C[C@H](O)[C@H](CC1CCCCC1)NC(=O)CCNC(=O)[C@H](Cc1ccccc1)NC(=O)N1CCC(N(C)C)CC1)C(=O)NCc1cnc(C)nc1N`, the results for the pIC50 in series [1], in series [2] and in series [3] were 5.00, less than 5.00 and 9.24, respectively.
On to `CC[C@H](C)[C@H](NC(=O)C[C@H](O)[C@H](CC1CCCCC1)NC(=O)CS(=O)(=O)CC(=O)[C@H](Cc1ccccc1)NC(=O)OC(C)(C)C)C(=O)NCc1cnc(C)nc1N`, for which the pIC50 is less than 5.00 in series [1], less than 5.00 in series [2] and 6.62 in series [3].
For `CC[C@H](C)[C@H](NC(=O)C[C@H](O)[C@@H](CC1CCCCC1)NC(=O)CNC(=O)[C@@H](Cc1ccccc1)NC(=O)OC(C)(C)C)C(=O)NCc1cnc(C)nc1N`, the pIC50 in series [1] is 4.89; in series [2], 4.41; in series [3], 8.60.
Turning to `CC[C@H](C)[C@H](NC(=O)C[C@H](O)[C@H](CC1CCCCC1)NC(=O)CCNC(=O)[C@@H](N)Cc1ccccc1)C(=O)NCc1cnc(C)nc1N`, the pIC50 was less than 5.00 in series [1], less than 5.00 in series [2] and 7.71 in series [3].
Regarding `CC[C@H](C)[C@H](NC(=O)C[C@H](O)[C@H](CC1CCCCC1)NC(=O)C[S+]([O-])CC(=O)[C@H](Cc1ccccc1)NC(=O)OC(C)(C)C)C(=O)NCc1cnc(C)nc1N` (stereo not given in full), the results for the negative-log IC50 (pIC50) in series [1], in series [2] and in series [3] were less than 5.00, less than 5.00 and 7.15, respectively.
Turning to `CC[C@H](C)[C@H](NC(=O)C[C@H](O)[C@H](CC1CCCCC1)NC(=O)CCNC(=O)[C@H](Cc1ccccc1)NC(=O)N1CCOCC1)C(=O)NCc1cnc(C)nc1N`, the values for the pIC50 in series [1], in series [2] and in series [3] were less than 5.00, less than 5.00 and 9.55, respectively.
As for `CC[C@H](C)[C@H](NC(=O)[C@@H](C[C@H](O)[C@H](CC(C)C)NC(=O)CNC(=O)[C@H](Cc1ccccc1)NC(=O)OC(C)(C)C)C(C)C)C(=O)NCc1cnc(C)nc1N`, the pIC50 in series [1] was 5.41; in series [2], 5.85; in series [3], 8.27.
The like results for `CC[C@H](C)[C@H](NC(=O)C[C@H](O)[C@H](CC1CCCCC1)NC(=O)[C@H](C)NC(=O)[C@H](Cc1ccccc1)NC(=O)OC(C)(C)C)C(=O)NCc1cnc(C)nc1N` were, in that order, 7.55, 6.02 and 9.28.
For the molecule `CC[C@H](C)[C@H](NC(=O)[C@@H](C[C@H](O)[C@H](CC(C)C)NC(=O)CSCC(=O)[C@H](Cc1ccccc1)NC(=O)OC(C)(C)C)C(C)C)C(=O)NCc1cnc(C)nc1N`, the pIC50 in series [1] is 5.06; in series [2], 5.22; in series [3], 8.27.
On to `CC[C@H](C)[C@H](NC(=O)C[C@H](O)[C@H](CC1CCCCC1)NC(=O)CC[C@@H](O)[C@H](Cc1ccccc1)NC(=O)OC(C)(C)C)C(=O)NCc1cnc(C)nc1N`, for which the pIC50 was less than 5.00 in series [1], 5.00 in series [2] and 8.92 in series [3].
For the molecule `CC[C@H](C)[C@H](NC(=O)C[C@H](O)[C@H](CC1CCCCC1)NC(=O)CCNC(=O)[C@@H](Cc1ccccc1)NC(=O)CC(C)(C)N)C(=O)NCc1cnc(C)nc1N`, the pIC50 in series [1] is less than 5.00; in series [2], less than 5.00; in series [3] it was 8.74.
Turning to `CC[C@H](C)[C@H](NC(=O)C[C@H](O)[C@H](CC1CCCCC1)NC(=O)CCC(=O)[C@H](Cc1ccccc1)NC(=O)OC(C)(C)C)C(=O)NCc1cnc(C)nc1N`, the pIC50 in series [1] is less than 5.00; in series [2] it was less than 5.00; in series [3], 8.07.
Turning to `CC[C@H](C)[C@H](NC(=O)C[C@H](O)[C@H](CC1CCCCC1)NC(=O)CSC[C@@H](O)[C@H](Cc1ccccc1)NC(=O)OC(C)(C)C)C(=O)NCc1cnc(C)nc1N`, the values for the pIC50 in series [1], in series [2] and in series [3] were 4.14, less than 4.00 and 8.26, respectively.
With `CC[C@H](C)[C@H](NC(=O)C[C@H](O)[C@H](CC1CCCCC1)NC(=O)CSC[C@H](O)[C@H](Cc1ccccc1)NC(=O)OC(C)(C)C)C(=O)NCc1cnc(C)nc1N`, the pIC50 is less than 4.00 in series [1], less than 4.00 in series [2] and 8.20 in series [3].
On to `CC[C@H](C)[C@H](NC(=O)C[C@H](O)[C@H](CC1CCCCC1)NC(=O)CC[C@H](O)[C@H](Cc1ccccc1)NC(=O)OC(C)(C)C)C(=O)NCc1cnc(C)nc1N`, for which the pIC50 in series [1] was less than 5.00; in series [2], less than 5.00; in series [3], 8.38.
As for `CC[C@H](C)[C@H](NC(=O)C[C@H](O)[C@@H](CC1CCCCC1)NC(=O)CNC(=O)[C@@H](Cc1ccccc1)NC(=O)OC(C)(C)C)C(=O)NCc1cccnc1`, the negative logarithm of the IC50 (pIC50) in series [1] was 5.19; in series [2], 4.40; in series [3], 8.55.
`CC[C@H](C)[C@H](NC(=O)[C@@H](C[C@H](O)[C@H](CC(C)C)NC(=O)CCNC(=O)[C@H](Cc1ccccc1)NC(=O)OC(C)(C)C)C(C)C)C(=O)NCc1cnc(C)nc1N`: the pIC50 in series [1] was 5.33; in series [2], 6.08; in series [3], 8.39.
